For orientation: MIC means the least concentration at which growth counts as inhibited. A lower MIC goes with inhibition by little substance. Usually CC50 stands for the concentration at which the toxic effect on the cells reaches its halfway point.

Values after ≈ are worked out from the molar mass of the structure shown.

Data set [1] concerns Clostridioides difficile. The data set is described as follows: Antibacterial activity against Clostridium difficile ATCC 700057 incubated for 48 hrs by CLSI method. The class given is functional. To be noted: ATCC 700057, 48 h. In outline:
(§1)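 Broth microdilution per CLSI anaerobe method in pre-reduced (2-4 h) Brucella broth with haemin and vitamin K, 35 °C anaerobically for 48 h. Compounds from 5 mg/mL DMSO stocks, twofold dilutions in water mixed with double-strength broth; final 0.25–128 μg/mL. […] Triplicate; modal MIC read visually as lowest concentration inhibiting growth.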

Data set [2] concerns Streptococcus pneumoniae. The data set is described as follows: Antibacterial activity against Streptococcus pneumoniae ATCC 49619 incubated for 24 hrs by CLSI method. In kind it is functional. To be noted: ATCC 49619, 24 h. In outline: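 CLSI broth microdilution in MHB with 2.5% lysed horse blood, 5% CO2, 35 °C, 24 h. Compounds from 5 mg/mL DMSO stocks diluted in water plus double-strength broth; final 0.25–128 μg/mL. […] Triplicate; modal MIC read visually as lowest growth-inhibiting concentration.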

For data set [3], the system named is Staphylococcus aureus. The data set is described as follows: Antibacterial activity against methicillin-resistant Staphylococcus aureus NCTC 10442 incubated for 24 hrs by CLSI method. The class given is functional. As to conditions: NCTC 10442, 24 h. In outline: (§2)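 Broth microdilution per CLSI aerobic guidance in Mueller Hinton broth, ambient air, 35 °C for 24 h. DMSO stocks were diluted in water, then serially diluted with double-strength broth inoculum added, for final 0.25–128 μg/mL. […] MIC was read visually as the lowest concentration inhibiting growth; the modal value of triplicates was recorded.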

For data set [4], the system named is Staphylococcus aureus. The data set is described as follows: Antimicrobial activity against Staphylococcus aureus ATCC 29213 incubated for 24 hrs by CLSI method. In kind it is functional. As to conditions: ATCC 29213, 24 h. Summed up: as §2
For data set [5], the system named is Enterococcus faecalis. The data set can be described thus: Antibacterial activity against Enterococcus faecalis ATCC 29212 incubated for 24 hrs by CLSI method. In kind it is functional. As to conditions: ATCC 29212, 24 h.
In the next data set the test system is Klebsiella pneumoniae. The data set is described as follows: Antibacterial activity against Klebsiella pneumoniae 700603 incubated for 18 hrs by CLSI method. In kind it is functional. To be noted: Klebsiella pneumoniae, 700603, 18 h. In outline: (§3)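 Screen run by CO-ADD: mid-log cultures in cation-adjusted MHB, 5 × 10^5 CFU/mL, compounds at up to 32 μg/mL in 1:2 serial dilutions (8 steps), final DMSO ≤0.5%, duplicate. 37 °C for 18 h without shaking; OD600 read against media-only and untreated-bacteria references. MIC = lowest concentration giving ≥80% inhibition; colistin standard.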

Data set [6] is described as follows: Cytotoxicity against human HEK293 cells assessed as reduction in cell growth incubated for 20 hrs by resazurin dye-based fluorometric assay. Summed up:
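HEK293 cells, 5000 per well in DMEM + 10% FBS, exposed to compounds (top 32 μg/mL, 1:2 serial dilution ×8, ≤0.5% DMSO, duplicate) for 20 h at 37 °C, 5% CO2. Resazurin added (2.3 μg/mL final), 3 h further; fluorescence ex 560/em 590 nm. CC50 from sigmoidal dose-response fit against log concentration; tamoxifen standard.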

A further data set concerns Escherichia coli. The data set is described as follows: Antibacterial activity against Escherichia coli ATCC 25922 incubated for 18 hrs by CLSI method. The class given is functional. To be noted: ATCC 25922, 18 h. In outline: as §3
Data set [7] deals with Staphylococcus aureus. The data set can be described thus: Antimicrobial activity against Staphylococcus aureus ATCC 43300 incubated for 18 hrs by CLSI method. The class given is functional. To be noted: ATCC 43300, 18 h.
Data set [8] in a line: Haemolytic activity in sheep erythrocytes at 5 ug/ml incubated for 2 hrs under shaking condition relative to control. As to conditions: read-out: Activity. The class given is ADME, cell-based, Ovis aries, Erythrocyte. Summed up:
(§4)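 Compounds in PBS mixed with washed sheep erythrocytes (2% final) at 5 or 50 μg/mL, rocked 2 h at 37 °C, centrifuged; supernatant absorbance at 540 nm. PBS-only value subtracted, then expressed relative to water lysis (100%). Triplicate, means reported.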

In the next data set the test system is Acinetobacter baumannii. The data set can be described thus: Antimicrobial activity against Acinetobacter baumannii ATCC 19606 incubated for 18 hrs by CLSI method. The class given is functional. To be noted: ATCC 19606 = CIP 70.34 = JCM 6841, 18 h. Summed up:
as §3

The subject of another data set is Pseudomonas aeruginosa. The data set can be described thus: Antimicrobial activity against Pseudomonas aeruginosa ATCC 27853 incubated for 18 hrs by CLSI method. As to conditions: ATCC 27853, 18 h. The class given is functional. In outline:
as §3

A short description of data set [9]: Haemolytic activity in sheep erythrocytes at 50 ug/ml incubated for 2 hrs under shaking condition relative to control. The class given is ADME, cell-based, Ovis aries, Erythrocyte. To be noted: read-out: Activity. Summed up: as §4
In data set [10] the test system is Clostridioides difficile. The data set can be described thus: Antibacterial activity against Clostridium difficile NSW132 RT027 incubated for 48 hrs by CLSI method. As to conditions: NSW132 RT027, 48 h. In kind it is functional. Summed up:
as §1

In data set [11] the test system is Staphylococcus aureus. The data set is described as follows: Antimicrobial activity against methicillin-resistant Staphylococcus aureus clinical isolate incubated for 18 hrs by CLSI method. In kind it is functional.
Data set [12] relates to Staphylococcus aureus. The data set can be described thus: Antimicrobial activity against glycopeptide intermediate susceptible/methicillin-resistant Staphylococcus aureus NRS1 incubated for 18 hrs by CLSI method. The class given is functional. To be noted: NRS1, 18 h.
Data set [13] has as its system Staphylococcus aureus. The data set can be described thus: Antimicrobial activity against methicillin-resistant Staphylococcus aureus ATCC 43300 incubated for 18 hrs by CLSI method. As to conditions: ATCC 43300, 18 h. In kind it is functional.
Data set [14] relates to Staphylococcus aureus. The data set is described as follows: Antimicrobial activity against methicillin-resistant Staphylococcus aureus clinical isolate with reduced daptomycin susceptibility incubated for 18 hrs by CLSI method. In kind it is functional.
Data set [15] deals with Staphylococcus aureus. The data set can be described thus: Antimicrobial activity against vancomycin resistant Staphylococcus aureus NARSA VRS10 incubated for 18 hrs by CLSI method. To be noted: NARSA VRS10, 18 h. The class given is functional.
Data set [16] has as its system Staphylococcus aureus. The data set can be described thus: Antimicrobial activity against glycopeptide intermediate susceptible Staphylococcus aureus NRS17 incubated for 18 hrs by CLSI method. The class given is functional. As to conditions: NRS17, 18 h.
For data set [17], the system named is Streptococcus pneumoniae. The data set is described as follows: Antibacterial activity against MDR Streptococcus pneumoniae ATCC 700677 incubated for 18 hrs by CLSI method. In kind it is functional. As to conditions: ATCC 700677, 18 h.
The subject of data set [18] is Enterococcus faecalis. The data set is described as follows: Antimicrobial activity against vancomycin-resistant Enterococcus faecalis clinical isolate incubated for 18 hrs by CLSI method. The class given is functional.

`CC(C)CCOc1ccc2ccccc2c1-c1c(OCc2cn(C[C@@H](CCCNC(=N)N)NC(=O)Cc3ccccc3)nn2)ccc2ccccc12.Cl`: the MIC in the data set with Clostridioides difficile [1] is 64 µg/mL; against Streptococcus pneumoniae [2], 8 µg/mL; in the data set on Staphylococcus aureus [3] it was 4 µg/mL; with Staphylococcus aureus [4] it was 4 µg/mL; in the data set with Enterococcus faecalis [5], 8 µg/mL; in the data set on Klebsiella pneumoniae, above 32 µg/mL. The MIC was above 32 µg/mL in the data set on Escherichia coli; 4 µg/mL with Staphylococcus aureus [7]; above 32 µg/mL in the data set on Acinetobacter baumannii; above 32 µg/mL in the data set on Pseudomonas aeruginosa; 64 µg/mL against Clostridioides difficile [10]. Also, the CC50 at 20 h in data set [6] was found to be 16.5 µg/mL. Besides, the hemolysis at 2 h, 5 ug/ml in data set [8] was found to be 1%. Also, the hemolysis at 2 h, 50 ug/ml in data set [9] is 87.4%.

With `CC(C)CCOc1ccc2ccccc2c1-c1c(OCc2cn(C[C@@H](CCCCN)NC(=O)[C@@H](CCCNC(=N)N)n3cc(CC4CCCCC4)nn3)nn2)ccc2ccccc12.Cl.Cl`, the minimum inhibitory concentration (MIC) in the data set on Clostridioides difficile [1] was 8 µg/mL; with Streptococcus pneumoniae [2], 4 µg/mL; against Staphylococcus aureus [3], 4 µg/mL; against Staphylococcus aureus [4] it was 4 µg/mL; with Enterococcus faecalis [5], 4 µg/mL; against Klebsiella pneumoniae, above 32 µg/mL. Besides, the MIC turned out to be 32 µg/mL against Escherichia coli; 2 µg/mL in the data set on Staphylococcus aureus [7]; 16 µg/mL with Acinetobacter baumannii; 32 µg/mL with Pseudomonas aeruginosa; 16 µg/mL in the data set on Clostridioides difficile [10]. For the same molecule, in data set [6], the CC50 at 20 h was above 32 µg/mL. In addition, the hemolysis at 2 h, 5 ug/ml in [8] was determined as 1.6%. Further, the hemolysis at 2 h, 50 ug/ml in data set [9] amounted to 88.8%.

With `CC(C)CCOc1ccccc1-c1ccccc1OCc1cn(C[C@@H](CCCCN)NC(=O)[C@@H](CCCNC(=N)N)n2cc(C3CCCCC3)nn2)nn1.Cl.Cl`, the MIC was 4 µg/mL against Clostridioides difficile [1]; 4 µg/mL with Streptococcus pneumoniae [2]; 4 µg/mL against Staphylococcus aureus [3]; 8 µg/mL in the data set on Staphylococcus aureus [4]; 8 µg/mL in the data set with Enterococcus faecalis [5]; 16 µg/mL against Klebsiella pneumoniae. Further, the MIC is 8 µg/mL against Escherichia coli; 4 µg/mL in the data set on Staphylococcus aureus [7]; 16 µg/mL in the data set with Acinetobacter baumannii; 8 µg/mL against Pseudomonas aeruginosa; 8 µg/mL against Clostridioides difficile [10]. In data set [6], the CC50 at 20 h was determined as 14.2 µg/mL. Further, in data set [8], the hemolysis at 2 h, 5 ug/ml is 1.9%. Further, the hemolysis at 2 h, 50 ug/ml in data set [9] is 22.9%.

With `CC(C)CCOc1ccccc1-c1ccccc1OCc1cn(C[C@@H](CCCCN)NC(=O)[C@@H](CCCNC(=N)N)NC(=O)Cc2ccccc2)nn1.Cl.Cl`, the MIC worked out at 16 µg/mL against Clostridioides difficile [1]; 8 µg/mL in the data set on Streptococcus pneumoniae [2]; 8 µg/mL in the data set on Staphylococcus aureus [3]; 8 µg/mL against Staphylococcus aureus [4]; 8 µg/mL with Enterococcus faecalis [5]; 32 µg/mL in the data set on Klebsiella pneumoniae. Besides, the MIC with Escherichia coli was 16 µg/mL; with Staphylococcus aureus [7], 4 µg/mL; in the data set on Acinetobacter baumannii, 32 µg/mL; against Pseudomonas aeruginosa, 32 µg/mL; with Clostridioides difficile [10], 16 µg/mL. Moreover, the CC50 at 20 h in [6] worked out at 32 µg/mL. Moreover, the hemolysis at 2 h, 5 ug/ml in [8] was found to be 0.6%. For the same molecule, the hemolysis at 2 h, 50 ug/ml in data set [9] worked out at 17.5%.

Take `CCCCCCCCCC(=O)N[C@@H](Cc1c[nH]c2ccccc12)C(=O)N[C@H](CC(N)=O)C(=O)N[C@@H](CC(=O)O)C(=O)N[C@@H]1C(=O)NCC(=O)N[C@@H](CCCN)C(=O)N[C@@H](CC(=O)O)C(=O)N[C@H](C)C(=O)N[C@@H](CC(=O)O)C(=O)NCC(=O)N[C@H](CO)C(=O)N[C@@H]([C@H](C)CC(=O)O)C(=O)N[C@@H](CC(=O)c2ccccc2N)C(=O)O[C@@H]1C`: the MIC in the data set with Staphylococcus aureus [11] was 2 µg/mL (≈ 1.23 µM); against Staphylococcus aureus [12], 8 µg/mL (≈ 4.94 µM); in the data set with Staphylococcus aureus [13], 0.5 to 1 µg/mL (≈ 0.309 to 0.617 µM); in the data set with Staphylococcus aureus [14] it was 4 µg/mL (≈ 2.47 µM); in the data set on Staphylococcus aureus [15] it was 2 µg/mL (≈ 1.23 µM); in the data set with Staphylococcus aureus [16], 8 µg/mL (≈ 4.94 µM). For the same molecule, the MIC with Streptococcus pneumoniae [17] is 1 to 2 µg/mL (≈ 0.617 to 1.23 µM); against Enterococcus faecalis [18], 8 µg/mL (≈ 4.94 µM).

These data come from ChEMBL document CHEMBL4390663, “Cationic biaryl 1,2,3-triazolyl peptidomimetic amphiphiles: synthesis, antibacterial evaluation and preliminary mechanism of action studies” (Eur J Med Chem, 2019).
